The M2OR odorant receptor database
Positions count from the first letter of the chain named.

Experiments:
Settings in all cases: stereoisomer not certain
[1] = target: T1, OR10R2 (Homo sapiens) (UniProt Q8NGX6)
T1 sequence (whole entry): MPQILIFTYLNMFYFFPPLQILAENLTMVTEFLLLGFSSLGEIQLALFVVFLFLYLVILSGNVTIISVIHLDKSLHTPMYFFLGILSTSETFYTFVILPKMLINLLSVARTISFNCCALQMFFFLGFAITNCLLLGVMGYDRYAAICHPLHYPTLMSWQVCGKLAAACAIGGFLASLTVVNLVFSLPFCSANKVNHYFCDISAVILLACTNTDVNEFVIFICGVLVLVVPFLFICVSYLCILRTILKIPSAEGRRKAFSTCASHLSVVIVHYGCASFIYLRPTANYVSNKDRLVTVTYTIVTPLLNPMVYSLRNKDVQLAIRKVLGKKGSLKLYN
In short: (§1)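 Whether a receptor–molecule pair is responsive (active) rests on the original authors' judgment that its measured signal was statistically different from baseline. Pairs without that judgment are non-responsive (inactive). Sources used varied assay methods, commonly transient luciferase assays in mammalian cell lines.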

[2] = target: T2, OR10S1 (Homo sapiens) (UniProt Q8NGN2)
T2 sequence (whole entry): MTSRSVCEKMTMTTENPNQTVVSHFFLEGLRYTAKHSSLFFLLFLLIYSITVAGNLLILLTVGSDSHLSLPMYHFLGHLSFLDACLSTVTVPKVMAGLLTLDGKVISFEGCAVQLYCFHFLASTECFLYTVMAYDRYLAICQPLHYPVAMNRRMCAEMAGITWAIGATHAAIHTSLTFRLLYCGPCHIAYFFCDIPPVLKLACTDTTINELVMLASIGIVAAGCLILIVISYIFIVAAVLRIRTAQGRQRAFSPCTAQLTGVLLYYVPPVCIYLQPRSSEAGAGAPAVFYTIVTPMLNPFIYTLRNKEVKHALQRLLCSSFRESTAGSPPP
In short: as §1

[3] = target: T3, OR10T2 (Homo sapiens) (UniProt Q8NGX3)
T3 sequence (whole entry): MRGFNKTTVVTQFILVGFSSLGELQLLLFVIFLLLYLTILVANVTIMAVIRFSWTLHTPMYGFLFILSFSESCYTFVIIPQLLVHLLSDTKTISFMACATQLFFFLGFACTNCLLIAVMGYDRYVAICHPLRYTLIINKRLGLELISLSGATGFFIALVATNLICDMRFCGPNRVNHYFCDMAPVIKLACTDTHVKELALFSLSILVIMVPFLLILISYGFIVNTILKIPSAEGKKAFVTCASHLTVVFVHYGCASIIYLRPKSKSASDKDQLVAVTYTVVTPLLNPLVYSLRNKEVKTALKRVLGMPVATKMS
In short: as §1

[4] = target: T4, OR10V1 (Homo sapiens) (UniProt Q8NGI7)
T4 sequence (whole entry): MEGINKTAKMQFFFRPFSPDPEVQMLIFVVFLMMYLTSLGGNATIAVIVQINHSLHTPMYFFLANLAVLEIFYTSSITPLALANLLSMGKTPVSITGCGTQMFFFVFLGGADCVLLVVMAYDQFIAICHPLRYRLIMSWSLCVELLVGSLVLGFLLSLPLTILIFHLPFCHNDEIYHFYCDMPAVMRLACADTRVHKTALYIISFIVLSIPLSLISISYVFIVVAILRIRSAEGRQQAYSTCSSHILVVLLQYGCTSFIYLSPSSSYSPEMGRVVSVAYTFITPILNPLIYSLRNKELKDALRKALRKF
In short: as §1

[5] = target: T5, OR10W1 (Homo sapiens) (UniProt Q8NGF6)
T5 sequence (whole entry): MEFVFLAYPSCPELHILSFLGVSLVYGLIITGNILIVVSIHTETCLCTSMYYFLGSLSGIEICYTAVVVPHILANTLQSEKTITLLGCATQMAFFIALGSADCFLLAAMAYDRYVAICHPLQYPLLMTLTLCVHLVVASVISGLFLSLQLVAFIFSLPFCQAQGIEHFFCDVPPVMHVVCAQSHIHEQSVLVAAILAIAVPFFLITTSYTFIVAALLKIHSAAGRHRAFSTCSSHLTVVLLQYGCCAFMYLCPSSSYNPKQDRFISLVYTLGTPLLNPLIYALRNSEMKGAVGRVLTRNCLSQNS
In short: as §1

[6] = target: T6, OR10X1 (Homo sapiens) (UniProt Q8NGY0)
T6 sequence (whole entry): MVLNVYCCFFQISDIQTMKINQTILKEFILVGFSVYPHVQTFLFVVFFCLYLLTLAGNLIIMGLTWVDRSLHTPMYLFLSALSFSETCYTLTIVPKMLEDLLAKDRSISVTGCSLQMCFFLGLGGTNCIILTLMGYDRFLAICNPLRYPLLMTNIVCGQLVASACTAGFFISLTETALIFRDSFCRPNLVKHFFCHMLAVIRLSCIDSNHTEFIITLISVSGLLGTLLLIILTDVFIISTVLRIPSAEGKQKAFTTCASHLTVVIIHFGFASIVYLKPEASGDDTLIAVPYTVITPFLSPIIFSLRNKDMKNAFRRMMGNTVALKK
In short: as §1

[7] = target: T7, OR10Z1 (Homo sapiens) (UniProt Q8NGY1)
T7 sequence (whole entry): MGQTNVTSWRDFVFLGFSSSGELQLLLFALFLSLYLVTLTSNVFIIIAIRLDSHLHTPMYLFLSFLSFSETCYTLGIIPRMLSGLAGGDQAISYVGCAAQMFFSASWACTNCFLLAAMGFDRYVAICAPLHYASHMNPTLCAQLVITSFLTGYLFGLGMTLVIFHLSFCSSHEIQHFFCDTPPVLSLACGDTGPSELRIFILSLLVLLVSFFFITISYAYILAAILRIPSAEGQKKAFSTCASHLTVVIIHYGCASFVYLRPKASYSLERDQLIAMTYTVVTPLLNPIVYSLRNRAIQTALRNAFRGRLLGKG
In short: as §1

[8] = target: T8, OR11A1 (Homo sapiens) (UniProt Q9GZK7)
T8 sequence (whole entry): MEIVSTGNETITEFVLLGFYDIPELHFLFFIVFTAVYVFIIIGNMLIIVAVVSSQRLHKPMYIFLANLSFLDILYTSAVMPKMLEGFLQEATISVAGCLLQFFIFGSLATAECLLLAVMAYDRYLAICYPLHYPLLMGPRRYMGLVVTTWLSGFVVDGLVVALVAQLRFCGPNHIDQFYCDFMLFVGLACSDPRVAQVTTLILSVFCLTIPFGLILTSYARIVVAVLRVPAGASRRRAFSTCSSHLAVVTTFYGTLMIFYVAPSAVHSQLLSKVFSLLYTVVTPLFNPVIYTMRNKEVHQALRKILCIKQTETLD
In short: as §1

[9] = target: T9, OR11G2 (Homo sapiens) (UniProt Q8NGC1)
T9 sequence (whole entry): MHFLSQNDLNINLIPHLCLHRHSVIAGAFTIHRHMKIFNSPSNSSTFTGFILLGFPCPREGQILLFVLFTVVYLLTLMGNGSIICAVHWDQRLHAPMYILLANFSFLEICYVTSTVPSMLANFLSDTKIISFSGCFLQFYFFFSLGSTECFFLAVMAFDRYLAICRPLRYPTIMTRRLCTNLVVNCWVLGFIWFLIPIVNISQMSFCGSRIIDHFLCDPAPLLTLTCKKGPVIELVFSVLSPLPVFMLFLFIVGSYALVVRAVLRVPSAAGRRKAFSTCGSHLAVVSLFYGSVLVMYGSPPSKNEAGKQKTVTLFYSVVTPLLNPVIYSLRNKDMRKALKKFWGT
In short: as §1

[10] = target: T10, OR11H1 (Homo sapiens) (UniProt Q8NG94)
T10 sequence (whole entry): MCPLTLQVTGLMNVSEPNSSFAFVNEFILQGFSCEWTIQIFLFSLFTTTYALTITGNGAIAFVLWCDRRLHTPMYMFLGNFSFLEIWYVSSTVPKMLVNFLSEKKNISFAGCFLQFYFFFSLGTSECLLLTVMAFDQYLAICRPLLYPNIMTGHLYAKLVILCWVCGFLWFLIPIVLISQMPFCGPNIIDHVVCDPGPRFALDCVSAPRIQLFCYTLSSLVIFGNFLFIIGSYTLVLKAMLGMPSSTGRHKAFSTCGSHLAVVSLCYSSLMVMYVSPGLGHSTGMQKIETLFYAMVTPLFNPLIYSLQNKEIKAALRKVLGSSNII
In short: as §1

[11] = target: T11, OR11H2 (Homo sapiens) (UniProt Q8NH07)
T11 sequence (whole entry): T10 sequence (whole entry) with Q7H, T49I, M181K, R199L, M240V, S269P
In short: as §1

[12] = target: T12, OR11H4 (Homo sapiens) (UniProt Q8NGC9)
T12 sequence (whole entry): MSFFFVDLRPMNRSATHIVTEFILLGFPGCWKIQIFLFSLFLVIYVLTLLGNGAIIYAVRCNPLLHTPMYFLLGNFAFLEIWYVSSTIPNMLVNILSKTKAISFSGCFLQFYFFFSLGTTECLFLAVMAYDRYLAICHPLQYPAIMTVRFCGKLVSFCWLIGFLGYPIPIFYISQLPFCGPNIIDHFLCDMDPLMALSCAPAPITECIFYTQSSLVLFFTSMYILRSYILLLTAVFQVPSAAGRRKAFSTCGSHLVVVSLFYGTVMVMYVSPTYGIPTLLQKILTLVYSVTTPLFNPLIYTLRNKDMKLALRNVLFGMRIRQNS
In short: as §1

[13] = target: T13, OR11H6 (Homo sapiens) (UniProt Q8NGC7)
T13 sequence (whole entry): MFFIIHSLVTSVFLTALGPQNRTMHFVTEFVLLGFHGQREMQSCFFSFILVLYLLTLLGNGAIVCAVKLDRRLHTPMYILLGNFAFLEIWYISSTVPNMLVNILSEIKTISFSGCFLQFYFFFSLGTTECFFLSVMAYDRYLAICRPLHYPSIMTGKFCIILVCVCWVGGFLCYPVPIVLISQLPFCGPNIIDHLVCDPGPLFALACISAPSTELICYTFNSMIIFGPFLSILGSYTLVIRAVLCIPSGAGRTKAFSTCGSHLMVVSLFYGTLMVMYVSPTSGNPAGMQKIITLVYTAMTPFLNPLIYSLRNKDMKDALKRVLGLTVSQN
In short: as §1

[14] = target: T14, OR11L1 (Homo sapiens) (UniProt Q8NGX0)
T14 sequence (whole entry): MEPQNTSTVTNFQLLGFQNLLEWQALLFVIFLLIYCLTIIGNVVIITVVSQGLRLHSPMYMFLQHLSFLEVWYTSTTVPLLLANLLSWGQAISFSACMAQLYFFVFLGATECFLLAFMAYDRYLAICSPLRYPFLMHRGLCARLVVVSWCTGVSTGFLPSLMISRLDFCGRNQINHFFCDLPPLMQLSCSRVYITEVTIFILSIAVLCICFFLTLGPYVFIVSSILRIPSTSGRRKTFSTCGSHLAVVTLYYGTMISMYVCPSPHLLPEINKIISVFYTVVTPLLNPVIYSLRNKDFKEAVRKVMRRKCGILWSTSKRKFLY
In short: as §1

[15] = target: T15, OR12D2 (Homo sapiens) (UniProt P58182)
T15 sequence (whole entry): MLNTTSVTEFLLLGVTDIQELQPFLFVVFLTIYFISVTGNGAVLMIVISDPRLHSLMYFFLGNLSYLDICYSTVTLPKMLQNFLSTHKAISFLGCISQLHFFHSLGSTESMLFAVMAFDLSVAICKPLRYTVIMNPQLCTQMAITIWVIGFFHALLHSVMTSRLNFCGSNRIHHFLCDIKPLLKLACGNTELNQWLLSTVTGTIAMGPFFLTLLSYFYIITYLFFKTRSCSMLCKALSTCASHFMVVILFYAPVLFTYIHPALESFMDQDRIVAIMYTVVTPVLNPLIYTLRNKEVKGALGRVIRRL
In short: as §1

[16] = target: T16, OR12D3 (Homo sapiens) (UniProt Q9UGF7)
T16 sequence (whole entry): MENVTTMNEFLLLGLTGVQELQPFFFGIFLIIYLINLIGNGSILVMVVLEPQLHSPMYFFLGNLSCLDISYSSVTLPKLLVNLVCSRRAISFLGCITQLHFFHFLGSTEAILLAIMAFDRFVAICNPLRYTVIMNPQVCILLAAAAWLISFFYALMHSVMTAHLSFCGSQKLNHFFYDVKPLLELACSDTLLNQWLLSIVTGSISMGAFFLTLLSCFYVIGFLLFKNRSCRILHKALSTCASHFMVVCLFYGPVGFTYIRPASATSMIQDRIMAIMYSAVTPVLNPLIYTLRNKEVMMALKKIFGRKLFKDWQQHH
In short: as §1

[17] = target: T17, OR13A1 (Homo sapiens) (UniProt Q8NGR1)
T17 sequence (whole entry): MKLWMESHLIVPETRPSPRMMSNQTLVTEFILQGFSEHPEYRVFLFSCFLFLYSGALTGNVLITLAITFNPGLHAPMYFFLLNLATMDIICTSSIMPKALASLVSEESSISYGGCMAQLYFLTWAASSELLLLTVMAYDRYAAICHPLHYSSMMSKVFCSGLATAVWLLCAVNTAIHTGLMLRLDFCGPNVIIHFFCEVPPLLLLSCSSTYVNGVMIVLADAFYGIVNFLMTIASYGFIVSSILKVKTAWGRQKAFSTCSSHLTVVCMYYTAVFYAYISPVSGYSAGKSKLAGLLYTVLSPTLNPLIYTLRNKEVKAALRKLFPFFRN
In short: as §1

[18] = target: T18, OR11H12 (Homo sapiens) (UniProt B2RN74)
T18 sequence (whole entry): T10 sequence (whole entry) with S33T, R68W, Y156C, M240V
In short: as §1

[19] = target: OR11H7 (Homo sapiens) (UniProt Q8NGC8)
Chain of OR11H7 (Homo sapiens) (Q8NGC8 whole entry): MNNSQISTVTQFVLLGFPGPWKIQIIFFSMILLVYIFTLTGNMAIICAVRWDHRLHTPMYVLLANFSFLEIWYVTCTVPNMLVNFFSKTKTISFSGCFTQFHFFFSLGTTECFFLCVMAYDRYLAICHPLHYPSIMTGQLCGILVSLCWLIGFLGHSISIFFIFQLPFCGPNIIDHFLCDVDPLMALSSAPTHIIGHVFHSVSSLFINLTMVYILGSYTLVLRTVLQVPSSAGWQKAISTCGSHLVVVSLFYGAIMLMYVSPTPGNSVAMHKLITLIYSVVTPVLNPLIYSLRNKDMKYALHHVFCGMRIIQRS
In short: as §1

[20] = target: OR12D1 (Homo sapiens) (UniProt P0DN82)
Chain of OR12D1 (Homo sapiens) (P0DN82 as listed by the source): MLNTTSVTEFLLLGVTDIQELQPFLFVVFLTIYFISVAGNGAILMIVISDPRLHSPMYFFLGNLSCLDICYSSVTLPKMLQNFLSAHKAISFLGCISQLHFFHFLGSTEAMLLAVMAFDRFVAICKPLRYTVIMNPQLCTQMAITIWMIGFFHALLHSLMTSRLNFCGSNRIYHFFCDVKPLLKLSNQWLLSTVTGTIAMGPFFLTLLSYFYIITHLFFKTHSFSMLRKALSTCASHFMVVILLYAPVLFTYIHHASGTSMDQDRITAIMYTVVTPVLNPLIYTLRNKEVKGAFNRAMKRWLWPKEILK
In short: as §1

Measured: odorant receptor agonist call;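 note: active if original authors judged signal statistically different from baseline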

CCCCCC(=O)C(C)C(C)=O (stereo not drawn)
not listed: [18] | [19] | [20]
inactive: all other assays above

Cc1ccc(C(C)C)cc1
inactive: [2]

CCCCC(S)C(C)CO (stereo not drawn)
not listed: [18] | [19] | [20]
inactive: all other assays above

COc1ccc2[nH]cc(CCNC(C)=O)c2c1
inactive: [2]

CCC(S)C(C)CO (stereo not drawn)
not listed: [18] | [19] | [20]
inactive: all other assays above

CC1=C(O)C(=O)OC1C (stereo not drawn)
not listed: [19] | [20]
inactive: all other assays above

CC(=O)c1c(C)c([N+](=O)[O-])c(C(C)(C)C)c([N+](=O)[O-])c1C
inactive: all assays above

CC1=NC(C)C(C)S1 (stereo not drawn)
not listed: [19] | [20]
inactive: all other assays above

CCCC(S)CCOC(C)=O (stereo not drawn)
not listed: [19] | [20]
inactive: all other assays above

CCC1OC(=O)C(O)=C1C (stereo not drawn)
not listed: [19] | [20]
inactive: all other assays above

CC(C)=CCCC(C)=CCO
active: [2]

O=C1CCOc2ccccc21
inactive: [18]

O=c1ccc2ccccc2o1
active: [18]
